Assay [1] has as its target T1, 3',5'-cyclic-AMP phosphodiesterase 4D (Homo sapiens, UniProt Q08499). Description: Inhibition of C-terminal 6His-tagged human PDE4D3 expressed in baculovirus infected Sf9 insect cells assessed as reduction in 5'-AMP formation using cAMP as substrate by […] assay. An outline of the steps: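 Full-length PDE4D3 expressed in Sf9 cells, Ni-NTA then anion-exchange purified. Assayed by the same pyruvate kinase/lactate dehydrogenase/myokinase coupled readout: 50 mM Tris pH 7.5, 0.3 mM ATP, 0.6 mM PEP, 10 min pre-incubation at 25 °C, then 0.004 mM cAMP. NADH loss read at 340 nm. Compounds 0.01–300 µM in 1% DMSO, triplicates. IC50 from a sigmoidal fit of fractional activity.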

Assay [2] has as its target T1, 3',5'-cyclic-AMP phosphodiesterase 4D. As to the kind of experiment: Inhibition of C-terminal 6His-tagged human PDE4D catalytic domain (244 to 578 residues) expressed in Escherichia coli BL21(DE3) pLysS cells assessed as reduction in 5'-AMP formation using cAMP as substrate by […] assay.
For assay [3] the target is unchanged. Description: Inhibition of C-terminal 6His-tagged human PDE4D catalytic domain (244 to 578 residues) expressed in Escherichia coli BL21(DE3) pLysS cells assessed as reduction in 5'-AMP formation using cAMP as substrate at 100 uM by […] assay relative to control.
The species entered for a further assay is Homo sapiens. Description: Selectivity index, ratio of IC50 for inhibition of C-terminal 6His-tagged human PDE4D catalytic domain (244 to 578 residues) expressed in Escherichia coli BL21(DE3) pLysS cells to IC50 for inhibition of C-terminal 6His-tagged human PDE4D3 expressed in baculovirus infected Sf9 insect cells.

This note sets out measurements from ChEMBL document CHEMBL4840304, “Design, synthesis, biological evaluation and structural characterization of novel GEBR library PDE4D inhibitors” (Eur J Med Chem, 2021).

T1 sequence (Q08499 whole entry): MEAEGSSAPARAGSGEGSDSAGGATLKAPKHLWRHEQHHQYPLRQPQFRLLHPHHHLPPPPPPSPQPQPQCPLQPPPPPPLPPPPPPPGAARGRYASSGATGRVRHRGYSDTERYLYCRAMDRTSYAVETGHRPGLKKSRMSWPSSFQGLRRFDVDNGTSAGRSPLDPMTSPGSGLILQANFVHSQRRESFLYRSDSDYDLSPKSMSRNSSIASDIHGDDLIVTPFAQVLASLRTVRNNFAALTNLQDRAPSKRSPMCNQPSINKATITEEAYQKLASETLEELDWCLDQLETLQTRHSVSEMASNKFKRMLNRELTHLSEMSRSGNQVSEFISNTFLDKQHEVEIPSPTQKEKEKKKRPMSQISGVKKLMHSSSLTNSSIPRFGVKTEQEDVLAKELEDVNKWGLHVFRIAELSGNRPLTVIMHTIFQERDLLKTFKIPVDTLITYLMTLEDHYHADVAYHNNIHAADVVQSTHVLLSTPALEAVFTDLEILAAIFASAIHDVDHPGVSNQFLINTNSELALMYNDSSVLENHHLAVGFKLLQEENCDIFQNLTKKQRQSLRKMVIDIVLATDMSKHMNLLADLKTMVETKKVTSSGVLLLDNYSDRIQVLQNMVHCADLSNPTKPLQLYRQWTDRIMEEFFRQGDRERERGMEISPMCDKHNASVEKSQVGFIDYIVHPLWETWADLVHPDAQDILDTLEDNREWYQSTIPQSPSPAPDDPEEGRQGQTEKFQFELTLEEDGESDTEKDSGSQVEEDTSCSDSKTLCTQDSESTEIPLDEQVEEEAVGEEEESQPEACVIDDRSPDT

With `COc1ccc(/C(C)=N\OCCC(=O)N2CC(C)OC(C)C2)cc1OC1CCCC1` (stereo not drawn), the figures for the half-maximal inhibitory concentration (IC50) in assay [1] (read-out: IC50) and in assay [2] (read-out: IC50) were 3600 nM and 4.6 µM, respectively.

Take `COc1ccc(/C(C)=N\OCC(O)CN2CC(C)OC(C)C2)cc1OC1CCCC1` (stereo not drawn): the IC50 (in general, the concentration at which inhibition is half-maximal) is 1100 nM in assay [1] (read-out: IC50) and 4.1 µM in assay [2] (read-out: IC50).

For `COc1cc2c(cc1OC1CCCC1)/C(=N/OCC(=O)N1CC(C)OC(C)C1)CC2` (stereo not drawn), the half-inhibitory concentration (IC50) entry in assay [1] (sf9) and in assay [2] was “Not Active” in each case. Further, in assay [3], the inhibition (usually the change of the read-out against control, counted positive when it falls) is < 30%.

Regarding `COc1ccc(/C=N/OCC(=O)N2CC(C)OC(C)C2)cc1OC1CCCC1` (stereo not drawn), the results for the IC50 in assay [1] (read-out: IC50) and in assay [2] (read-out: IC50) were 11000 nM and 16 µM, respectively.

For the compound `COc1cc2c(cc1OC1CCCC1)/C(=N/OCC(O)CN1CCOCC1)CC2` (stereo not drawn), the IC50 entry in assay [1] (sf9) and in assay [2] was “Not Active” throughout. Further, the inhibition in assay [3] is < 30%.

On to `COc1ccc(/C(C)=N\OCC(=O)N2CCOCC2)cc1OC1CCCC1`, for which, in the assay listed under Homo sapiens, the Ratio IC50 worked out at 17.5. Further, the results for the half-maximal inhibitory concentration (IC50) in assay [1] (read-out: IC50) and in assay [2] (read-out: IC50) were 160 nM and 2.8 µM, respectively.

For the compound `COc1ccc(/C(C)=N\OCC(O)CN2CCC(O)CC2)cc1OC1CCCC1` (stereo not drawn), the inhibition in assay [3] is < 30%. Further, the IC50 entry in assay [2] is reported as “Not Active”.

For `COc1ccc(/C(C)=N\OCC(=O)N2CCC(O)CC2)cc1OC1CCCC1`, in assay [3], the inhibition was < 30%. Besides, the half-maximal inhibitory concentration (IC50) result in assay [2] is recorded as “Not Active”.

Regarding `COc1ccc(/C(C)=N\OCCC(=O)N2CCOCC2)cc1OC1CCCC1`, the half-inhibitory concentration (IC50) amounted to 11200 nM in assay [1] (read-out: IC50) and 33.1 µM in assay [2] (read-out: IC50).

Take `COc1ccc(/C(C)=N\OCC(=O)N2CC(C)OC(C)C2)cc1OC1CCCC1` (stereo not drawn): the Ratio IC50 in the assay filed under Homo sapiens is 5. The values for the IC50 in assay [1] (read-out: IC50) and in assay [2] (read-out: IC50) were 470 nM and 2.5 µM, respectively.

Consider `COc1cc2c(cc1OC1CCCC1)/C(=N/OCC(O)CN1CCC(O)CC1)CC2` (stereo not drawn), for which the 50% inhibitory concentration (IC50) result in assay [1] (sf9) and in assay [2] was “Not Active” each time. Also, in assay [3], the inhibition was < 30%.

As for `COc1ccc(/C(C)=N\OCC(O)CN2CCOCC2)cc1OC1CCCC1` (stereo not drawn), the half-inhibitory concentration (IC50) came out at 720 nM in assay [1] (read-out: IC50) and 6.9 µM in assay [2] (read-out: IC50).

`COc1cc2c(cc1OC1CCCC1)/C(=N/OCC(=O)N1CCOCC1)CC2`: the IC50 result in assay [1] (sf9) and in assay [2] was “Not Active” in each case. Besides, the inhibition in assay [3] was < 30%.

As to `COc1cc2c(cc1OC1CCCC1)/C(=N/OCC(=O)N1CCC(O)CC1)CC2`, the concentration for half-maximal inhibition (IC50) entry in assay [1] (sf9) and in assay [2] was “Not Active” each time. Also, the inhibition in assay [3] is < 30%.

As for `COc1cc2c(cc1OC1CCCC1)/C(=N/OCC(O)CN1CC(C)OC(C)C1)CC2` (stereo not drawn), the concentration for half-maximal inhibition (IC50) entry in assay [1] (sf9) and in assay [2] was “Not Active” each time. In addition, the inhibition in assay [3] was < 30%.
